# This is a sample that favours compounds with a hit; in the whole collection about 2.2% have one here.
# MEX-5 binding: MEX-5 zinc finger RNA-binding disruptors – biochemical, C. elegans, fluorescence polarization, MLPCN library, primary screen; Zinc finger protein mex-5 (Caenorhabditis elegans), Q9XUB2; MEX-5/FITC-TCR2 RNA binding; stronger effect = lower value; activity score (negative = inhibition of binding), % at 10 µM; 300,000 compounds, 0.38% hits;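 active = inhibition past about -25% in most replicates, and total fluorescence under double the plate's negative control median, limit read from the data; inconclusive = replicates evenly split on the limit, or fluorescence at least double controls; inactive = too little inhibition in most replicates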;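 note: 0% = DMSO and -100% = 5 µM competing unlabeled TCR2 RNA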
# Target sequence (Q9XUB2 whole entry, looked up): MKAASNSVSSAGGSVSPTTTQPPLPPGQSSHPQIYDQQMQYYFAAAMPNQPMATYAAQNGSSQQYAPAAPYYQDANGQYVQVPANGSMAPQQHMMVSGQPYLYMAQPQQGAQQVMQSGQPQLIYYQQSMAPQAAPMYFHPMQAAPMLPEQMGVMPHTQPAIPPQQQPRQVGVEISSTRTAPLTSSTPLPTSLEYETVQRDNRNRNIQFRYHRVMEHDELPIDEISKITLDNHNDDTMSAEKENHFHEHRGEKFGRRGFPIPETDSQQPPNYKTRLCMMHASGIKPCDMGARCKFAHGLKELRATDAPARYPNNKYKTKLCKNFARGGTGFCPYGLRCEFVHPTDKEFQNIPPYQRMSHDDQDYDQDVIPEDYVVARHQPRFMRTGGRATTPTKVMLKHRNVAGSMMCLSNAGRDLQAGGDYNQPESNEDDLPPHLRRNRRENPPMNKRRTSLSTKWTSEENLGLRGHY
# IMP-1 inh: IMP-1 metallo-beta-lactamase inhibitors, primary screen, biochemical, epi-absorbance readout, Pseudomonas aeruginosa enzyme | 290,000 compounds, 0.45% hits | inhibition, % at 5.6 µM | purified IMP-1, nitrocefin hydrolysis, epi-absorbance fluorescence | metallo-beta-lactamase IMP-1 (Pseudomonas aeruginosa) | AID 1556, 2009;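 active = inhibition above the mean plus 3 SD of all compounds in the same screening run, cut at about 4.5% in these data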;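 note: 0% = IMP-1 with DMSO and 100% = DMSO wells lacking enzyme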
#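 System: purified recombinant IMP-1 beta-lactamase. Medium: Zinc- and detergent-supplemented HEPES buffer, pH 7.1. Compound: one 5.6 µM dose […]. Schedule: 15 min preincubation plus 25 min reaction at 25 °C. Technique: Epi-absorbance fluorescence, 480 nm excitation, 530 nm emission.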
# EBV gp42 inh: Epstein-Barr virus gp42 inhibitors, primary screen, biochemical, uHTS, fluorescence polarization. Fluorescence polarization binding assay, mP read-out. AID 1085, 2008. Glycoprotein 42 (Epstein-Barr virus (strain AG876)), Q1HVG2. inhibition, % (tested at 21.74 µM). 220,000 compounds, 0.42% hits; in the data active = inhibition above about 50%
# VIM-2 inhibitor: VIM-2 metallo-beta-lactamase inhibitors, primary screen, biochemical, epi-absorbance readout, Pseudomonas aeruginosa enzyme; purified VIM-2, nitrocefin hydrolysis, epi-absorbance fluorescence; inhibition, % at 5.6 µM; 290,000 compounds, 0.89% hits; AID 1527, 2009;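 active = inhibition above the mean of all tested compounds plus 3 SD, cutoff set per screening run, cut at about 7.5% in these data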;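 note: red hydrolysis product quenches plate fluorescence so inhibitors raise well fluorescence; 0% = enzyme with DMSO and 100% = DMSO without enzyme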
# BCLXL inh: inhibitors of human Bcl-xL, primary screen, biochemical, fluorescence polarization, HTS; Bcl-2-like protein 1 (Homo sapiens), Q07817; GST-Bcl-xL / FITC-Bim BH3 peptide fluorescence polarization; inhibition, % at 10.9 µM; 320,000 compounds, 0.7% hits; AID 2129, 2009;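 active = inhibition above the mean of all tested compounds plus 3 SD, cutoff set per campaign, cut at about 30% in these data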;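 note: 0% = DMSO wells and 100% = unlabeled Bim-BH3 peptide competitor; inhibitors lower millipolarization by displacing the labeled peptide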
# GLD-1 TGE inh: GLD-1/TGE RNA complex disruptors, primary screen, biochemical, fluorescence polarization. Female germline-specific tumor suppressor gld-1 (Caenorhabditis elegans), Q17339. inhibition, % at 5.96 µM. purified GLD-1 + fluorescein TGE RNA. AID 2280, 2010. 320,000 compounds, 0.44% hits;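 active = percent inhibition above a per-plate cutoff, the plate mean of test compounds plus 3 SD, cut at about 30% in these data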;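 note: 0% = DMSO wells with GLD-1 and probe and 100% = wells lacking GLD-1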
# * hit, by the source's call; ? = inconclusive; nt = no result shown.
SMILES,MEX-5 binding,IMP-1 inh,EBV gp42 inh,VIM-2 inhibitor,BCLXL inh,GLD-1 TGE inh
CCSc1cc(N2CCCC2)nc(-c2ccccc2)n1,3,-2,1,-3,2,7
c1ccc(-c2nn3cnnc3c3ccccc23)cc1,0,-2,-11,11*,1,-12
c1ccc2c(c1)nc(N1CCOCC1)c1nnnn12,-5,-3,41,1,43*,17
O=C(/C=C/c1ccco1)NC(=S)NNC(=O)c1ccco1,-26*,-3,-16,-2,5,0
CC(=O)Nc1ccc2nc3c(=O)n(C)c(=O)n(C)c3nc2c1,-13,-2,102*,6,132*,65*
O=C(NCCO)c1nc(C(=O)c2ccc(Cl)cc2)c2ccccc2n1,nt,nt,nt,nt,-2,2
O=C1OC2(c3ccccc31)c1cc(I)c(O)c(I)c1Oc1c2cc(I)c(O)c1I,nt,nt,nt,nt,88*,51*
O=C(c1cccc(Cl)c1)N(Cc1ccco1)C1CCS(=O)(=O)C1 (stereo not drawn),0,-6,nt,-4,0,5
O=C(NC(Cc1ccccc1)C(=O)O)/C(=C/c1ccco1)NC(=O)c1cccc(Br)c1 (stereo not drawn),-5,-3,-17,-5,37*,23
N#Cc1c(Cl)nc(N/N=C/c2ccccc2)c(Cl)c1Cl,1,-4,-17,-4,-4,-3
O=C(c1cc2sccc2n1Cc1ccc(F)cc1)N1CCN(c2nc3ccccc3s2)CC1,0,-2,-14,-1,79*,-3
COc1cc(-c2cc(=O)c3ccccc3o2)ccc1O,-2,-2,-9,9.5*,3,2
O=C(c1ccco1)N1CCN(C(=S)Nc2ccc(Br)cc2Cl)CC1,0,-2,nt,-1,nt,nt
N#Cc1sc2nc(-c3cccs3)cc(-c3ccc(Cl)cc3)c2c1N,4,-2,-32,-3,2,8
CN(CC(=O)Nc1ccc(F)c(F)c1F)C(=O)C1=NN(c2ccccc2)C(=O)CC1,nt,nt,nt,nt,0,-1
COc1ccc(/C=N/NC(=O)c2cc(C(C)(C)C)[nH]n2)cc1COc1ccc(F)cc1F,2,-3,8,-3,-1,2
Cc1ccccc1C(=O)N1CC(=O)Nc2ccc(F)cc2C1c1ccc(F)cc1 (stereo not drawn),0,-2,nt,0,86*,-1
CN(C)c1ccc(/C=C/C=C2/SC(=S)N(c3ccccc3)C2=O)cc1,0,-1,-3,-1,36*,-25
C=CCc1c(C)nc(SC)nc1Nc1ccc(C(C)=O)cc1,-2,-4,-16,8.1*,-5,10
O=C(CSc1n[nH]c(-c2ccccn2)n1)Nc1ccccc1F,2,-4,nt,9.6*,-2,6
Cc1ccc(C(=O)N2CCN(c3ccc(NC(=O)Cc4ccccc4)cc3)CC2)cc1,-1,-2,nt,-1,9,0
NC(=O)c1c(N)sc2c1CCCCC2,-2,0,-9,-1,12,5
COc1ccccc1NC1=C(Cl)C(=O)N(C2CCCCC2)C1=O,2,-3,-2,-3,-3,7
CN(c1ncc(C(F)(F)F)cc1Cl)N1C(=O)c2cccc([N+](=O)[O-])c2C1=O,4,37*,6,-4,5,8
CN(C(=O)CCS(=O)(=O)c1cc2c(cc1Cl)NC(=O)CO2)C1CCCCC1,2,-5,nt,-3,-1,-3
O=C(O)CC/C(=C\c1ccc(N2CCCC2)c([N+](=O)[O-])c1)c1nc2ccccc2s1,1,-2,0,2,8,4
COc1ccc2c(c1)CCN1C2CCN2C(=O)CCC21 (stereo not drawn),-6,-1,9,-1,45*,21
COc1cccc(C2=CC(c3ccccc3)n3ncnc3N2)c1 (stereo not drawn),-2,-2,24,-3,39*,51*

# Compound activity as filed in PubChem.
